In ChEMBL document CHEMBL4819027, “Design, synthesis and biological evaluation of novel 2-(4-(1H-indazol-6-yl)-1H-pyrazol-1-yl)acetamide derivatives as potent VEGFR-2 inhibitors” (Eur J Med Chem, 2021):
Active and inactive are the calls of the source. The calls are words filed in the database; no cut-off is given here.

Legend:
HT-29 = test: Antiproliferative activity against human HT-29 cells assessed as cell growth inhibition after 72 hrs by MTT assay; assay type: functional, cell-based; conditions: HT-29, 72 h
Method in brief: (§1)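 Log-phase cells were seeded at 5 × 10³ per well and attached 24 h. HT-29 and GES-1 were grown in DMEM-based medium, A549/HepG2/HGC-27 in RPMI-1640, HUVEC in ECM with ECGS; all media had 10% FBS. Cells were exposed to graded compound concentrations for 72 h at 37 °C. MTT (5 mg/mL stock) was added for 4 h, formazan dissolved in DMSO, and A490 read. IC50 was obtained by nonlinear sigmoidal regression; mean ± S.E. of three experiments.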

HUVEC [1] = test: Cytotoxicity against HUVEC cells at 1 to 5 uM after 72 hrs by MTT assay; assay type: cell-based; conditions: human, dose 1-5 µM
Method in brief: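 HUVECs grown in ECM with 1% ECGS and 10% FBS were seeded at 5 × 10³ per well and attached 24 h. Cells were exposed to compound at 1, 2.5 and 5 μM for 72 h at 37 °C. Viability was read by MTT: 4 h incubation, DMSO solubilization, absorbance at 490 nm.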

HGC-27 [2] = test: Induction of apoptosis in human HGC-27 cells assessed as late apoptotic cells level at 0.1 uM incubated for 24 hrs by propidium iode and annexin V-FITC staining based flow cytometry (reference value: 0.86%); assay type: functional
Method in brief: (§2)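 HGC-27 cells (1.0 × 10⁶ per 60 mm dish) were treated 24 h with 0.1% DMSO or compound (0.1, 0.5, 1 μM). Cells were stained with Annexin V-FITC in HEPES/NaCl/CaCl₂ binding buffer (pH 7.4) for 15 min at room temperature, then with PI for 10 min. About 10 000 events were acquired by flow cytometry to give viable, early apoptotic, late apoptotic and necrotic fractions.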

HGC-27 [3] = test: Induction of apoptosis in human HGC-27 cells assessed as necrotic cells level at 0.1 uM incubated for 24 hrs by propidium iode and annexin V-FITC staining based flow cytometry (reference value: 1.64%); assay type: functional; method in brief: as §2
HGC-27 [4] = test: Antiinvasive activity against human HGC-27 cells assessed as reduction in cell invasion measured after 24 hrs by transwell invasion assay; assay type: functional, cell-based
Method in brief: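 Transwell inserts (12 μm pore) were precoated with Matrigel. HGC-27 cells at 5 × 10⁵ cells/mL were placed in the upper well in serum-free medium with compound (0.1, 0.5, 1 μM). The lower chamber held RPMI-1640 with 10% FBS. After 24 h at 37 °C, invaded cells were methanol-fixed and stained with 0.1% crystal violet. Cells were counted in three random fields; three independent experiments, mean ± SD.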

[5] = target: T1, Vascular endothelial growth factor receptor 2 (Homo sapiens, UniProt P35968); test: Inhibition of VEGFR2-mediated angiogenesis in HUVEC cells assessed as reduction of phosphorylation of VEGFR-2 after 24 hrs by Westernblot analysis relative to control; assay type: cell-based; conditions: dose 1-10 µM
Method in brief: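 HUVECs seeded at 1.0×10^6 cells/dish in ECM with 1% ECGS, 10% FBS; treated 24 h with test compound (1, 5, 10 µM), 0.1% DMSO vehicle or 10 µM sorafenib. Lysed in RIPA with PMSF and phosphatase inhibitor; 8–12% SDS-PAGE, nitrocellulose, milk block, CST primaries overnight 4 °C, HRP secondaries, ECL; p-VEGFR-2 (Tyr1175) densitometry; at least triplicate.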

HGC-27 [6] = test: Downregulation of MMP-9 protein expression in human HGC-27 cells incubated for 24 hrs by immunoblot analysis; assay type: functional, cell-based
Method in brief: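 HGC-27 cells (1.0 × 10⁶ per 60 mm dish) were treated 24 h with 0.1% DMSO or compound (0.1, 0.5, 1 μM). Cells were lysed in RIPA with PMSF and phosphatase inhibitor, and protein measured by BCA. Lysates were run on 8–12% SDS-PAGE, transferred to nitrocellulose and probed with primary antibodies overnight at 4 °C, then HRP secondary. Bands were detected by ECL and densitometry; at least triplicate.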

HGC-27 [7] = test: Induction of apoptosis in human HGC-27 cells assessed as total apoptotic cells level at 0.1 uM incubated for 24 hrs by propidium iode and annexin V-FITC staining based flow cytometry; assay type: functional; method in brief: as §2
HGC-27 [8] = test: Induction of apoptosis in human HGC-27 cells assessed as total apoptotic cells level at 1 uM incubated for 24 hrs by propidium iode and annexin V-FITC staining based flow cytometry; assay type: functional; method in brief: as §2
[9] = target: T1, Vascular endothelial growth factor receptor 2; test: Inhibition of VEGFR2 in human HGC-27 cells assessed as downregulation of VEGFR2 phosphorylation at Tyr1175 at 0.1 to 1 uM after 24 hrs by Westernblot analysis; assay type: cell-based; conditions: dose 0.1-1 µM
Method in brief: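 HGC-27 cells (1.0 × 10⁶ per 60 mm dish) were treated 24 h with 0.1% DMSO or compound (0.1, 0.5, 1 μM). RIPA lysates with phosphatase inhibitor were quantified by BCA and resolved on 8–12% SDS-PAGE onto nitrocellulose. Blots were probed for p-VEGFR-2 (Tyr1175), p-PI3K (Tyr607), p-AKT (Thr308) and p-mTOR (Ser2448), with ECL detection and densitometry; mean ± SEM.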

HepG2 = test: Antiproliferative activity against human HepG2 cells assessed as cell growth inhibition after 72 hrs by MTT assay; assay type: functional, cell-based; conditions: HepG2, 72 h; method in brief: as §1
HGC-27 [10] = test: Induction of apoptosis in human HGC-27 cells assessed as early apoptotic cells level incubated for 24 hrs by propidium iode and annexin V-FITC staining based flow cytometry; assay type: functional, cell-based; conditions: dose 0.1-1 µM; method in brief: as §2
HUVEC [11] = test: Antiangiogenic activity against HUVEC cells assessed as reduction in VEGF-induced total branching points at 1 to 10 uM incubated for 12 hrs by matrigel-based assay; assay type: functional, cell-based; conditions: Homo sapiens, dose 1-10 µM
Method in brief: (§3)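 HUVECs at 4 × 10⁵ cells/mL seeded on Matrigel that had been polymerized 1 h at 37 °C. Cells were stimulated with 20 ng/mL VEGF and treated with compound (1, 2.5, 5 and 10 μM) or 0.1% DMSO vehicle for 12 h at 37 °C. Tubes were imaged by inverted microscopy. Tube length, surface area and branch points were quantified as pixel area.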

HUVEC [12] = test: Antiangiogenic activity against HUVEC cells assessed as reduction in VEGF-induced tube surface area at 1 to 10 uM incubated for 12 hrs by matrigel-based assay; assay type: functional, cell-based; conditions: Homo sapiens, dose 1-10 µM; method in brief: as §3

T1 sequence (P35968 whole entry): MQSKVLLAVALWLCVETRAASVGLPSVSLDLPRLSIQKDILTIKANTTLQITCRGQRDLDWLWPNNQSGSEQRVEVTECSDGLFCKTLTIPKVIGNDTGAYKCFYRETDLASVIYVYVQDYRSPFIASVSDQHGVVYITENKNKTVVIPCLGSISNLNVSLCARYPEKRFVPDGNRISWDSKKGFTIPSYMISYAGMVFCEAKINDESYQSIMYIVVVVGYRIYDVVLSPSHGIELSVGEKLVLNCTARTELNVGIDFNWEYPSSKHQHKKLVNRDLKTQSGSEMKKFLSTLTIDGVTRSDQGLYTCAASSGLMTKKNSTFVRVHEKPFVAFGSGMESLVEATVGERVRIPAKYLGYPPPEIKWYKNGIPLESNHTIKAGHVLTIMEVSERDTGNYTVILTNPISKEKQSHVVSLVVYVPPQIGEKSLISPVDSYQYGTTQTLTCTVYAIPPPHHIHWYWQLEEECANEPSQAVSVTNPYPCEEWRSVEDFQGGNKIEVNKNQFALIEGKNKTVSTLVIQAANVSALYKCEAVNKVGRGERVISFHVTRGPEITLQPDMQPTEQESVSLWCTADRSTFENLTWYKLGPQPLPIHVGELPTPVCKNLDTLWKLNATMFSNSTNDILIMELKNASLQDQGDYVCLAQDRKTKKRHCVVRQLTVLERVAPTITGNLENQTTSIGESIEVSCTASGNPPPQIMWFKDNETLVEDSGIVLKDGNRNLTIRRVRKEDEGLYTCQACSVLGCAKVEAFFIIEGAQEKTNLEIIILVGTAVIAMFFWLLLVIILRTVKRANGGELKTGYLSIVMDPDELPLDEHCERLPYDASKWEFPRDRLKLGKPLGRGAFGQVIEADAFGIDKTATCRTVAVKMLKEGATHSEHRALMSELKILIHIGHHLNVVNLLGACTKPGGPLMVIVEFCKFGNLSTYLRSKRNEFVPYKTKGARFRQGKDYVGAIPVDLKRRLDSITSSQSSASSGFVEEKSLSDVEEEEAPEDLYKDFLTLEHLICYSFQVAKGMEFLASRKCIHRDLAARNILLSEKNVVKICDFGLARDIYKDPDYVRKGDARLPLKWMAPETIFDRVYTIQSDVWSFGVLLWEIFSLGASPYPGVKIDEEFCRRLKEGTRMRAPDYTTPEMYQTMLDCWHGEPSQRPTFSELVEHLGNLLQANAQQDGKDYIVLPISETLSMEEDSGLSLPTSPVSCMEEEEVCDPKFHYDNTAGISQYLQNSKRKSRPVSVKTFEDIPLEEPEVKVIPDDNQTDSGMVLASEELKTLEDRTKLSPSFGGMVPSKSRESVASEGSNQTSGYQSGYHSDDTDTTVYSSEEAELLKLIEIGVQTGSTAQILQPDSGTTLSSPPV

CC(=O)Nc1n[nH]c2cc(-c3cnn(CC(=O)Nc4ccc(C)c(C(F)(F)F)c4)c3)ccc12
IC50 (HT-29): 2.97 µM | Activity (HUVEC [1]): Non-Toxic | Activity (HGC-27 [2]): 2.67% | Activity (HGC-27 [3]): 2.12% | inhibition (HGC-27 [4]): Dose-Dependent Effect | inhibition [5]: Dose-Dependent Effect | inhibition (HGC-27 [6]): Dose-Dependent Effect | Activity (HGC-27 [7]): 7.42% | Activity (HGC-27 [8]): 28.8% | inhibition [9]: Active | IC50 (HepG2): 15 µM | Activity (HGC-27 [10]): Dose-Dependent Effect | Activity (HUVEC [11]): Active | Activity (HUVEC [12]): Active
